High-throughput results: PubChem, several laboratories
Shown are actives, neighbours in structure and some others; about 2.2% of the full set was active somewhere.
RBBP9 inh = human RBBP9 hydrolase inhibition. O75884. recombinant RBBP9, FP-Rh probe fluorescence polarization. inhibition, % at 7.94 µM. 220,000 tested, 0.2% active. AID 1515;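 active = inhibition above the campaign mean of all tested compounds plus 3 SD, cut at about 14% in these data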;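 note: plate controls were DMSO wells with RBBP9 for no effect and wells lacking RBBP9 protein for full effect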
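Measured by – fluorescence polarization · Test system – RBBP9 protein · Input – 2.5 µM RBBP9 dispensing solution, before mixing · Measure – percent inhibition from mP, scaled between DMSO and no-protein wells · Benchmarks – DMSO-treated enzyme wells and wells lacking RBBP9 · Times – preincubation 30 min plus labeling 45 min at 25 °C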
Arbovirus inh = antivirals against arbovirus infection. 200,000 tested, 0.37% active. inhibition, % at 10 µM. AID 1251. arbovirus infection cell-based antiviral screen; in the data active = inhibition above about 30%
p97 ATPase inh = inhibitors of human p97 ATPase | P55072 | recombinant p97 ATPase, Kinase-Glo ATP luminescence, 3 h | inhibition, % at 8 µM | 220,000 tested, 0.42% active; in the data active = inhibition above about 15%;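 note: 0% = DMSO vehicle and 100% = wells lacking enzyme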
Target sequence (P55072 whole entry, looked up): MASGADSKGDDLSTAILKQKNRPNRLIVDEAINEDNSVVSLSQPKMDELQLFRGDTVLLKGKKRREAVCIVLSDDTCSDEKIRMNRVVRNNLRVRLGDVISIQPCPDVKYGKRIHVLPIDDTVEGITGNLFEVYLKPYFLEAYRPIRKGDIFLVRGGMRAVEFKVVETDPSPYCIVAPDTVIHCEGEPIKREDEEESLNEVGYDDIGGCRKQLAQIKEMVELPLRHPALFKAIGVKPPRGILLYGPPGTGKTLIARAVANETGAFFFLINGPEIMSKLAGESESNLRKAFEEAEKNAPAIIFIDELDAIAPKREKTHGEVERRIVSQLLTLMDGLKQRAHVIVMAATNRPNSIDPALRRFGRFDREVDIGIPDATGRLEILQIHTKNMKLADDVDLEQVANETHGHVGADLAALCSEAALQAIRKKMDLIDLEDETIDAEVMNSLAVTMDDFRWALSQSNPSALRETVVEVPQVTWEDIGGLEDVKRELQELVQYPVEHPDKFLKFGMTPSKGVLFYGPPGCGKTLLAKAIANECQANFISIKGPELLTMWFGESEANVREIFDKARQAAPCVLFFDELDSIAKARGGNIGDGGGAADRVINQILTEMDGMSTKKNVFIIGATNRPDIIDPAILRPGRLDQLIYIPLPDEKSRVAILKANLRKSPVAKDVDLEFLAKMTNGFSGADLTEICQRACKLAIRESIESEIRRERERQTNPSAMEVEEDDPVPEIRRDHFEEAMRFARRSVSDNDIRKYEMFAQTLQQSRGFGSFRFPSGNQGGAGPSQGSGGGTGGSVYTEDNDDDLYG
Redox H2O2 prof = compounds producing H2O2 with reducing agent – biochemical, NIH compound library profiling, artefact control for MLSCN library redox annotation, primary screen | DTT-dependent redox cycling H2O2, phenol red/HRP absorbance; 100% = 100 µM peroxide control, 0% = buffer | activation, % at 10 µM | 200,000 tested, 0.03% active;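 active = activation of at least 50% relative to the plate's high and low controls in the primary single-dose screen; inactive = activation below 50%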;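 note: compound incubated with DTT at 0.8 mM final as the reducing agent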
PKD1 inh = blocks activity of human protein kinase D1; PKD1 kinase fluorescence polarization assay; inhibition, % (test concentration not listed); 200,000 tested, 0.056% active; in the data active = inhibition above about 50%
Wee1 stabilizer = human Wee1 degradation inhibition, primary screen; HeLa Luc-Wee1K328M stability, luciferase luminescence; 100% = proteasome inhibitor MG132 effect; reporter increase, % at 5 µM; 220,000 tested, 1.2% active; AID 1321; P30291;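 active = activation above the mean of all tested compounds plus 3 SD, set per screening run, cut at about 8.8% in these data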;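 note: cells exposed to compound for 20 h before luminescence read; 0% = DMSO alone and 100% = MG132 at 30 µM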
p97 inh conf = confirmation of human p97 ATPase inhibitors | shares compounds with p97 ATPase inh | recombinant p97 ATPase, Kinase-Glo ATP luminescence | inhibition, % at 8 µM | 760 tested, 44% active;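 active = percent inhibition of p97 ATPase above a set limit, the primary screen's mean plus 3 SD, cut at about 15% in these data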;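 note: 0% = DMSO wells and 100% = wells lacking p97 protein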
Numbers without * were called inactive.

How did CN(C)CC(C)(C)CN=Cc1c(O)[nH]c2ccccc12 do in these assays?
RBBP9 inh: -1; p97 ATPase inh: 4; Wee1 stabilizer: 2

How did Cc1ccccc1C(=O)Nc1nc2c(C)csc2c(=O)s1 do in these assays?
RBBP9 inh: -1; p97 ATPase inh: 39*; Wee1 stabilizer: 3; p97 inh conf: 37*

Results for CCN(CC)S(=O)(=O)c1cccc2c(N(C)C)cccc12 ?
RBBP9 inh: -3; Arbovirus inh: 0; p97 ATPase inh: -1; Redox H2O2 prof: 2; PKD1 inh: 11; Wee1 stabilizer: -2

Results for CCN(CC)C(=O)Cn1cnc2sc(C(=O)N3CCN(Cc4ccc5c(c4)OCO5)CC3)c(C)c2c1=O ?
RBBP9 inh: -13; Arbovirus inh: 6; p97 ATPase inh: -2; Redox H2O2 prof: 0; PKD1 inh: 5; Wee1 stabilizer: 0

Results for Cc1[nH][nH]c(=O)c1C(c1ccc(-c2ccc(C(=O)O)cc2)o1)c1c(C)[nH][nH]c1=O ?
RBBP9 inh: 0; Arbovirus inh: -10; p97 ATPase inh: 25*; Redox H2O2 prof: -1; PKD1 inh: 14; Wee1 stabilizer: 3; p97 inh conf: 10

Results for O=C(Nc1cc(Cl)ccn1)C1(c2ccccc2)CC1(Cl)Cl (stereo unspecified) ?
RBBP9 inh: -11; p97 ATPase inh: 17*; Wee1 stabilizer: -2; p97 inh conf: 25*

How did COc1ccccc1NC(=O)Nc1ccc(CC#N)cc1 do in these assays?
RBBP9 inh: -8; p97 ATPase inh: 8; Wee1 stabilizer: 3

Results for COc1ccc(-c2c(C)c3ccc(OCC(C)=O)cc3oc2=O)cc1 ?
RBBP9 inh: 4; Arbovirus inh: -3; p97 ATPase inh: -1; Redox H2O2 prof: 1; PKD1 inh: -1; Wee1 stabilizer: 4

Results for COc1cc2c(cc1OC)C(C)N(C(=O)c1cccs1)CC2 (stereo unspecified) ?
RBBP9 inh: 0; Arbovirus inh: -11; p97 ATPase inh: 16*; Redox H2O2 prof: -3; PKD1 inh: 3; Wee1 stabilizer: -1; p97 inh conf: 21*

Results for CCC12CN3CCN(CC(C3)/C1=N\NC(=O)c1ccc(C(C)(C)C)cc1)C2 ?
RBBP9 inh: -5; Arbovirus inh: -2; p97 ATPase inh: 21*; Redox H2O2 prof: 0; PKD1 inh: 5; Wee1 stabilizer: -1; p97 inh conf: 4

Results for CCOc1cc(/C=C2\C(=O)N(CCC#N)N=C2C)ccc1OCC(N)=O ?
RBBP9 inh: -11; Arbovirus inh: 3; p97 ATPase inh: 17*; Redox H2O2 prof: -2; PKD1 inh: 0; Wee1 stabilizer: 3; p97 inh conf: 6

What do the screens show for `O=C(Nc1ccc(N2CCOCC2)cc1)c1ccc(S(=O)(=O)NCc2ccco2)cc1`?
RBBP9 inh: -10; p97 ATPase inh: -15; Wee1 stabilizer: -3

Results for Cc1[nH]c2ccccc2c1C(=O)COC(=O)CCS(=O)(=O)c1ccccc1Cl ?
RBBP9 inh: -7; Arbovirus inh: -7; p97 ATPase inh: 27*; Redox H2O2 prof: 0; PKD1 inh: -9; Wee1 stabilizer: 2; p97 inh conf: 30*

Results for CC(NC(=O)CC(c1ccccc1)c1cc(Cl)ccc1O)c1ccccc1 (stereo unspecified) ?
RBBP9 inh: -8; Arbovirus inh: -25; p97 ATPase inh: 15*; Redox H2O2 prof: 1; PKD1 inh: -2; Wee1 stabilizer: 6; p97 inh conf: 6

Results for CSC1=C(C#N)C(=O)NC(c2ccc(Cl)cc2)S1 (stereo unspecified) ?
RBBP9 inh: -3; p97 ATPase inh: 18*; Wee1 stabilizer: -1; p97 inh conf: 31*

How did C=CCn1c(SCC(=O)c2cc(C)n(C(C)COC)c2C)nc2sc(C)c(C)c2c1=O (stereo unspecified) do in these assays?
RBBP9 inh: -3; Arbovirus inh: 17; p97 ATPase inh: 1; Redox H2O2 prof: 2; PKD1 inh: -13; Wee1 stabilizer: -2

How did Cc1c(N/C(=N/S(=O)(=O)c2ccc(Cl)cc2)c2ccccc2)c(=O)n(-c2ccccc2)n1C do in these assays?
RBBP9 inh: -9; Arbovirus inh: 1; p97 ATPase inh: -5; Redox H2O2 prof: 0; PKD1 inh: -4; Wee1 stabilizer: -2

What do the screens show for `N=C1/C(=C\c2ccc(SCc3ccco3)o2)C(=O)N=C2SC=NN12`?
RBBP9 inh: -5; Arbovirus inh: 6; p97 ATPase inh: 18*; Redox H2O2 prof: -1; PKD1 inh: -13; Wee1 stabilizer: -1; p97 inh conf: 16*

What do the screens show for `NC(=O)c1sc2nc(-c3ccco3)ccc2c1N`?
RBBP9 inh: 8; Arbovirus inh: 17; p97 ATPase inh: 24*; Redox H2O2 prof: -3; PKD1 inh: -2; Wee1 stabilizer: 0; p97 inh conf: 5

Results for CCC1Cc2c(nc3c4c(nc(N5CCOCC5)c(C#N)c24)NC(C)=N3)O1 (stereo unspecified) ?
RBBP9 inh: 0; p97 ATPase inh: 5; Redox H2O2 prof: 1; PKD1 inh: -2; Wee1 stabilizer: -1

What do the screens show for `COc1ccc(CCNC(=O)c2cc3c(C)nccc3[nH]c2=O)cc1OC`?
RBBP9 inh: -2; Arbovirus inh: -22; p97 ATPase inh: 1; Redox H2O2 prof: 1; PKD1 inh: 0; Wee1 stabilizer: 0

What do the screens show for `COc1cccc(CNC(=O)C(C(=O)NCc2cccc(OC)c2)c2ncc(C(F)(F)F)cc2Cl)c1`?
RBBP9 inh: 3; Arbovirus inh: -1; p97 ATPase inh: 2; Redox H2O2 prof: 0; PKD1 inh: -2; Wee1 stabilizer: -1

What do the screens show for `O=C(NCC1CCCO1)c1csc(Nc2cccc3ccccc23)n1` (stereo unspecified)?
RBBP9 inh: -10; Arbovirus inh: -3; p97 ATPase inh: -7; Redox H2O2 prof: 0; PKD1 inh: 3; Wee1 stabilizer: 3

Results for CCCNC(=O)CCn1c(=S)oc2ccccc21 ?
RBBP9 inh: 0; p97 ATPase inh: 7; Wee1 stabilizer: 1

Results for CCC1=NN2C(=N)/C(=C\c3cccn3-c3ccc(Cl)cc3)C(=O)N=C2S1 ?
RBBP9 inh: -11; Arbovirus inh: 13; p97 ATPase inh: -2; Redox H2O2 prof: -1; PKD1 inh: -6; Wee1 stabilizer: 3

How did O=C(Nc1ccc(Nc2ccncc2)cc1)c1ccc(Nc2ccnc3ccc([N+](=O)[O-])cc23)cc1 do in these assays?
RBBP9 inh: 7; p97 ATPase inh: 34*; Wee1 stabilizer: -1; p97 inh conf: 24*

Results for COC(=O)COc1ccc(=O)n(-c2ccccc2)n1 ?
RBBP9 inh: -4; Arbovirus inh: 2; p97 ATPase inh: 18*; Redox H2O2 prof: 0; PKD1 inh: -11; Wee1 stabilizer: -1; p97 inh conf: 5
